Data as given in ChEMBL document CHEMBL3297713, “Discovery, optimization, and biological evaluation of 5-(2-(trifluoromethyl)phenyl)indazoles as a novel class of transient receptor potential A1 (TRPA1) antagonists” (J Med Chem, 2014).
Each block holds one compound with its values, some of them ahead of it.

What was measured:
[1] = target: T1, Transient receptor potential cation channel subfamily A member 1 (Homo sapiens, UniProt O75762); assay: Antagonist activity at human TRPA1 expressed in CHO-TREX cells assessed as inhibition of cinnamaldehyde-induced calcium flux incubated 10 mins prior to cinnamaldehyde addition by FLIPR assay relative to control; assay type: cell-based
T1 sequence (O75762 whole entry): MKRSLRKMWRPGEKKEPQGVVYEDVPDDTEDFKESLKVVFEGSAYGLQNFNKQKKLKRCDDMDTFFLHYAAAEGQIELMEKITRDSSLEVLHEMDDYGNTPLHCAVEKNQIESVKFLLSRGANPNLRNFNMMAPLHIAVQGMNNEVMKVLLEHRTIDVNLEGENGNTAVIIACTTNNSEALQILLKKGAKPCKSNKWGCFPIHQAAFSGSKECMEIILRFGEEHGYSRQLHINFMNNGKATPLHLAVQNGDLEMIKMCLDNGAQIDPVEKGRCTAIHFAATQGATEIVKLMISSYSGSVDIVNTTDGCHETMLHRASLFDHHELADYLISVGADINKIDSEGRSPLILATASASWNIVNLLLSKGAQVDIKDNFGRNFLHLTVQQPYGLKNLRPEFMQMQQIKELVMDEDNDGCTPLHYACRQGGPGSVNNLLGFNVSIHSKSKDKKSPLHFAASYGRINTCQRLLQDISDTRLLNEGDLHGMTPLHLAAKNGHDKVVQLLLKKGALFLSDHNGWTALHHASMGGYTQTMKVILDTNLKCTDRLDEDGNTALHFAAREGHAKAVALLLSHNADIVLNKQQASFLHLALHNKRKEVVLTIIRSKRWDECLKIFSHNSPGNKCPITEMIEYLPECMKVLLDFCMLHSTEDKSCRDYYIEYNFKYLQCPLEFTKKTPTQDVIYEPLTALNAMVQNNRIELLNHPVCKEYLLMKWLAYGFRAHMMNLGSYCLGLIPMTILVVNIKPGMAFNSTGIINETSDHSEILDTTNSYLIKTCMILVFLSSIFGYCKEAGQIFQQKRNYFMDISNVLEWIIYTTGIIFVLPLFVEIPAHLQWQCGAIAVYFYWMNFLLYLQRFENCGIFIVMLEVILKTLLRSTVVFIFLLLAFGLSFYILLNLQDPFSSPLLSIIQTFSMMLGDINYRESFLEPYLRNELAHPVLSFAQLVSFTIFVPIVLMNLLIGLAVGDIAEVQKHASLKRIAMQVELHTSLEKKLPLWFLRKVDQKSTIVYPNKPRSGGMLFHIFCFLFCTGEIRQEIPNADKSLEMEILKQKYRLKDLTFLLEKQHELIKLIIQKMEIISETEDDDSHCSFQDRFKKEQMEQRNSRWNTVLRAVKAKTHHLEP
Outline: (§1)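 TRPA1-expressing CHO-TREX cells, channel expression induced with tetracycline (0.5 µg/mL human, 1 µg/mL mouse or rat). Cells loaded with Fluo4-AM for 90 min at room temperature, washed, then test agent added in HBSS/20 mM HEPES/2.5 mM probenecid/0.1% BSA. Agonist added 10 min later at EC80: human cinnamaldehyde 30 µM, AITC 2.5 µM, dibenzoxazepine-carboxamide 5 nM; rat and mouse cinnamaldehyde 40 µM. FLIPR calcium flux; mean of triplicates fitted to sigmoidal dose-response curves.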

[2] = system: CHO-K1; assay: Selectivity ratio of IC50 for human TRPV3 expressed in CHOK1 cells to IC50 for human TRPA1 expressed in CHO-TREX cells; assay type: cell-based
Outline: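 Calcium influx was measured by FLIPR in Fluo4-AM-loaded cells: hTRPV3 CHO-K1 challenged with 40 µM 2-APB, and hTRPA1 CHO-TREX (0.5 µg/mL tetracycline) challenged with 30 µM cinnamaldehyde, 2.5 µM AITC or 5 nM dibenzoxazepine carboxamide, all at EC80. Compounds were added 10 min ahead of agonist in HEPES-buffered HBSS with probenecid. Sigmoidal curves were fitted to triplicate means.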

[3] = target: Transient receptor potential cation channel subfamily A member 1 (Mus musculus, UniProt Q8BLA8); assay: (§2) Antagonist activity at mouse TRPA1 expressed in CHO-TREX cells assessed as inhibition of cinnamaldehyde-induced calcium flux incubated 10 mins prior to cinnamaldehyde addition by FLIPR assay relative to control; assay type: cell-based; outline: as §1
Chain of Transient receptor potential cation channel subfamily A member 1 (Mus musculus, UniProt Q8BLA8) (Q8BLA8 whole entry): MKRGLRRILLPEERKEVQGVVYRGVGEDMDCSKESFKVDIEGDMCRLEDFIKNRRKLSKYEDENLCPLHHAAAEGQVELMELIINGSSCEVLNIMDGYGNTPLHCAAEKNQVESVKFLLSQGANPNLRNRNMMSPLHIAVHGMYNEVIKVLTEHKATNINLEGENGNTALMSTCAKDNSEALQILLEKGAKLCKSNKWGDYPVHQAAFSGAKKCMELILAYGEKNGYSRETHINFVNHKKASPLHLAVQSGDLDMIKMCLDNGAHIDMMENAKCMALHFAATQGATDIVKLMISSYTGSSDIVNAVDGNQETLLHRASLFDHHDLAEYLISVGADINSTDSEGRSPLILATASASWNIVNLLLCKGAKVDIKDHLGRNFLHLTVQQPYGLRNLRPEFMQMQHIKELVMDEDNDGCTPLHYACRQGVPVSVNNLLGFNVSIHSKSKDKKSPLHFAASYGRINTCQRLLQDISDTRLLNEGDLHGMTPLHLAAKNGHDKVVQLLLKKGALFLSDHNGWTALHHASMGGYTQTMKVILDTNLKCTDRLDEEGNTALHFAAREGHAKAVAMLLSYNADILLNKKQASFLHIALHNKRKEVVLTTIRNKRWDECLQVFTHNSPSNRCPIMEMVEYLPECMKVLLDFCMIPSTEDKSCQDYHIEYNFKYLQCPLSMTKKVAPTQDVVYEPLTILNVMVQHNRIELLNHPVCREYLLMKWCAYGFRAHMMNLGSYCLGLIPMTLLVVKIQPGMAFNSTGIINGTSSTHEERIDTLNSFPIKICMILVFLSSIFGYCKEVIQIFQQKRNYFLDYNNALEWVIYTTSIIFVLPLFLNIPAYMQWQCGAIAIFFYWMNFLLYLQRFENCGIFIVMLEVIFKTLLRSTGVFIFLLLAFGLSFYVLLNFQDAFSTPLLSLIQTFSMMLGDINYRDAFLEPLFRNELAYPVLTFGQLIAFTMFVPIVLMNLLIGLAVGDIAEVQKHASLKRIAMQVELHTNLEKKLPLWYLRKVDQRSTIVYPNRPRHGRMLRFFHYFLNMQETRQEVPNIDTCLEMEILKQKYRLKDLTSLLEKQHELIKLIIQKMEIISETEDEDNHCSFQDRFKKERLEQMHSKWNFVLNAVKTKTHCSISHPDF

[4] = target: Transient receptor potential cation channel subfamily A member 1 (Mus musculus) (UniProt Q8BLA8); assay: as §2; assay type: cell-based; set-up: concentration or dose not given beside the values; outline: as §1
Chain of Transient receptor potential cation channel subfamily A member 1 (Mus musculus) (Q8BLA8 whole entry): as above

[5] = Clearance in Wistar rat at 3 mg/kg, iv; assay type: ADME, organism-based; set-up: dose 3 mg/kg, route intravenous; settings: in vivo
Outline: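 Wistar rats given 3 mg/kg i.v. as a solution in 75% PEG300/25% D5W.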

[6] = target: T2, Transient receptor potential cation channel subfamily V member 3 (Homo sapiens, UniProt Q8NET8); assay: (§3) Antagonist activity at human TRPV3 expressed in CHOK1 cells assessed as inhibition of 2-APB-induced calcium flux incubated 10 mins prior to 2-APB addition by FLIPR assay relative to control; assay type: cell-based, CHO-K1
T2 sequence (Q8NET8 whole entry): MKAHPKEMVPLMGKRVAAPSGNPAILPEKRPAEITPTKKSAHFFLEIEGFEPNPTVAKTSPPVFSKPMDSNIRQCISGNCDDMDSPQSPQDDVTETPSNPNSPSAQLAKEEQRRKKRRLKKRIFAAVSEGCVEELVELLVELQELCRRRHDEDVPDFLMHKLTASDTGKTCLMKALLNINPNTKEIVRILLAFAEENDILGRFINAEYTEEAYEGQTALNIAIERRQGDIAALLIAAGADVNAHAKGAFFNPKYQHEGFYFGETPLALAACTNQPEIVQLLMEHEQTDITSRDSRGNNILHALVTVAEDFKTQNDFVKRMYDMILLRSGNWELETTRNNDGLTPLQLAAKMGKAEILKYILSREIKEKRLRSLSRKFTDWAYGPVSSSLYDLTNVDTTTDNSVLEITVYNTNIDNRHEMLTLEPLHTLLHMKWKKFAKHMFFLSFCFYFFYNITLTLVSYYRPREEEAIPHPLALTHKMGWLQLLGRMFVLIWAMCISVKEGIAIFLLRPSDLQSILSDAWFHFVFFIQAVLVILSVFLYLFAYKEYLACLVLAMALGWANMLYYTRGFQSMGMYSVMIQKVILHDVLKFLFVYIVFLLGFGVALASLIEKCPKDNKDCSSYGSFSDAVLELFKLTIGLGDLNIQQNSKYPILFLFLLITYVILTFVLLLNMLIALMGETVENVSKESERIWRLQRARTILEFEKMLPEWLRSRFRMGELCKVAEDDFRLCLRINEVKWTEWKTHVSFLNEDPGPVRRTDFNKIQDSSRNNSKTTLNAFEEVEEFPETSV

[7] = target: T3, Transient receptor potential cation channel subfamily V member 3 (Homo sapiens) (UniProt Q8NET8); assay: as §3; assay type: cell-based; set-up: concentration or dose not given beside the values; settings: CHO-K1
T3 sequence (whole entry): T2 sequence (Q8NET8 whole entry)

[8] = target: Transient receptor potential cation channel subfamily M member 8 (Homo sapiens, UniProt Q7Z2W7); assay: Antagonist activity at human TRPM8 expressed in CHOK1 cells assessed as inhibition of menthol-induced calcium flux incubated 10 mins prior to menthol addition by FLIPR assay relative to control; assay type: cell-based, CHO-K1; settings: for inhibition: CHO-K1
[9] = Cmax in Wistar rat at 10 mg/kg, po; assay type: ADME, organism-based; set-up: dose 10 mg/kg, route oral; settings: in vivo
Outline: (§4)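 Male Wistar rats dosed orally at 10 mg/kg as a suspension in 0.5% methylcellulose/0.5% Tween80.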

[10] = Half life in Wistar rat at 3 mg/kg, iv; assay type: ADME, organism-based; set-up: dose 3 mg/kg, route intravenous; settings: in vivo
[11] = target: Transient receptor potential cation channel subfamily V member 1 (Homo sapiens, UniProt Q8NER1); assay: Antagonist activity at human TRPV1 expressed in CHOK1 cells assessed as inhibition of capsaicin-induced calcium flux incubated 10 mins prior to capsaicin addition by FLIPR assay relative to control; assay type: cell-based, CHO-K1; settings: for inhibition: CHO-K1
Chain of Transient receptor potential cation channel subfamily V member 1 (Q8NER1 whole entry): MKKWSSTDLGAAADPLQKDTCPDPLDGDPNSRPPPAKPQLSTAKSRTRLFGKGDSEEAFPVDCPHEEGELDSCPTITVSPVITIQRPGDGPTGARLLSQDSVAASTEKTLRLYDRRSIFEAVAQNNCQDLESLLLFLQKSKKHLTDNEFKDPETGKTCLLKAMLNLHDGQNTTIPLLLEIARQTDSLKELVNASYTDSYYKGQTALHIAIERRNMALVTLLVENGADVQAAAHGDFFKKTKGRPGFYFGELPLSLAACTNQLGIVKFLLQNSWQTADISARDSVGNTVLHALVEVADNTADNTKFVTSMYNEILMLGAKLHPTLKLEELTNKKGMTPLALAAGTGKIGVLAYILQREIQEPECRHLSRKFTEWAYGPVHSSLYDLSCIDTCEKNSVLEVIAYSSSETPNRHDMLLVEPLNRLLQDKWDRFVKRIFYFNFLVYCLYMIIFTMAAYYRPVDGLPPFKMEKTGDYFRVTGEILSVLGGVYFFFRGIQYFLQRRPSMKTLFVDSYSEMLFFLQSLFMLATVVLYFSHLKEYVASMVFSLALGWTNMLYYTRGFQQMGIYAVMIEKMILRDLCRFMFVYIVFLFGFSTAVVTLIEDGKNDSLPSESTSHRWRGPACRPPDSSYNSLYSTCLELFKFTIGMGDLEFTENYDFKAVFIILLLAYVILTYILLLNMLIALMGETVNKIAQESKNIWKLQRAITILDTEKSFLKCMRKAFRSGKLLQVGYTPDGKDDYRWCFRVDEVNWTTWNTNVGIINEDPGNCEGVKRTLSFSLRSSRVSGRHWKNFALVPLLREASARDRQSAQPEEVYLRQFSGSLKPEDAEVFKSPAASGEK

[12] = system: CHO-K1; assay: Selectivity ratio of IC50 for human TRPM8 expressed in CHOK1 cells to IC50 for human TRPA1 expressed in CHO-TREX cells; assay type: cell-based
Outline: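 FLIPR calcium-flux antagonist assays with Fluo4-AM loading (90 min, room temperature) in HBSS/20 mM HEPES/2.5 mM probenecid/0.1% BSA. Compound added 10 min before agonist at EC80: 40 µM menthol for CHO-K1 hTRPM8; for tetracycline-induced (0.5 µg/mL) CHO-TREX hTRPA1, 30 µM cinnamaldehyde, 2.5 µM AITC or 5 nM dibenzoxazepine carboxamide. Response is maximum minus minimum. IC50s come from sigmoidal fits of triplicate means.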

[13] = target: Transient receptor potential cation channel subfamily A member 1 (Rattus norvegicus, UniProt Q6RI86); assay: (§5) Antagonist activity at rat TRPA1 expressed in CHO-TREX cells assessed as inhibition of cinnamaldehyde-induced calcium flux incubated 10 mins prior to cinnamaldehyde addition by FLIPR assay relative to control; assay type: cell-based; outline: as §1
Chain of Transient receptor potential cation channel subfamily A member 1 (Rattus norvegicus, UniProt Q6RI86) (Q6RI86 whole entry): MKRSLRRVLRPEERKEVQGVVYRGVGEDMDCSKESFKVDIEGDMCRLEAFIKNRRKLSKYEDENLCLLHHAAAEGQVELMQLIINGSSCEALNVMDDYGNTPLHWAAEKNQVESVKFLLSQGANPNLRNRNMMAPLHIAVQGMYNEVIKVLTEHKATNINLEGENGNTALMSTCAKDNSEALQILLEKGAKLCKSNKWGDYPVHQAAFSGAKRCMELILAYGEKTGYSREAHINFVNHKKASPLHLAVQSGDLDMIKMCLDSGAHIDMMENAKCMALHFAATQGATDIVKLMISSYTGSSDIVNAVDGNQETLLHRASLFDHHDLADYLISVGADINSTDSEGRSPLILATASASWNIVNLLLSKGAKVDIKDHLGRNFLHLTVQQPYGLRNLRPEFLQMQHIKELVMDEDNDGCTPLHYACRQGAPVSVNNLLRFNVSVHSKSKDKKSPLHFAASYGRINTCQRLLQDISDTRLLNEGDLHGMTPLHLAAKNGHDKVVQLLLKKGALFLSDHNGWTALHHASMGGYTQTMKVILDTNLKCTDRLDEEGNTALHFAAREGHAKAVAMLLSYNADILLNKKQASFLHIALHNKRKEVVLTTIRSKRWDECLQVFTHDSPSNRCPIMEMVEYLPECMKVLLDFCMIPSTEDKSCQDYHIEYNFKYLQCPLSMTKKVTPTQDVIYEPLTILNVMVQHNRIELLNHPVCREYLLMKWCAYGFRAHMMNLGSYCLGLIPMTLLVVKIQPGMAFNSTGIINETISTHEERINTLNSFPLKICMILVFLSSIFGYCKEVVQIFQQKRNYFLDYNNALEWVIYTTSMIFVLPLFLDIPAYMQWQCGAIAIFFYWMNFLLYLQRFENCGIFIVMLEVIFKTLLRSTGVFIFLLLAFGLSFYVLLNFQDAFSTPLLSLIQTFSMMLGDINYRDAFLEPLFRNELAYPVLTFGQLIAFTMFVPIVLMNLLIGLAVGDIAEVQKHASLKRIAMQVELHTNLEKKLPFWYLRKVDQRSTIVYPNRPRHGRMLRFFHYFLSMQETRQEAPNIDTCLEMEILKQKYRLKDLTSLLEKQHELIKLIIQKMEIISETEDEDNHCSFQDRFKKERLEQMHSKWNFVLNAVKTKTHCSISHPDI

[14] = target: Transient receptor potential cation channel subfamily A member 1 (Rattus norvegicus) (UniProt Q6RI86); assay: as §5; assay type: cell-based; set-up: concentration or dose not given beside the values; outline: as §1
Chain of Transient receptor potential cation channel subfamily A member 1 (Rattus norvegicus) (Q6RI86 whole entry): as above

[15] = Oral bioavailability in Wistar rat at 10 mg/kg; assay type: ADME, organism-based; settings: in vivo; outline: as §4
[16] = system: CHO-K1; assay: Selectivity ratio of IC50 for human TRPV1 expressed in CHOK1 cells to IC50 for human TRPA1 expressed in CHO-TREX cells; assay type: cell-based
Outline: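 Stable hTRPV1 CHO-K1 and tetracycline-induced (0.5 µg/mL) hTRPA1 CHO-TREX cells were loaded with Fluo4-AM for 90 min at room temperature and read on FLIPR. Antagonist preincubation was 10 min before EC80 agonist: capsaicin 40 nM (TRPV1); cinnamaldehyde 30 µM, AITC 2.5 µM or dibenzoxazepine carboxamide 5 nM (TRPA1). Buffer contained probenecid and BSA. IC50s were fitted from triplicate means of max−min calcium signal.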

[17] = Volume of distribution at steady state in Wistar rat at 3 mg/kg, iv; assay type: ADME, organism-based; set-up: dose 3 mg/kg, route intravenous; settings: in vivo, read-out: Vdss
[18] = AUC in Wistar rat at 10 mg/kg, po; assay type: ADME, organism-based; set-up: dose 10 mg/kg, route oral; settings: plasma; outline: as §4
[19] = Tmax in Wistar rat at 10 mg/kg, po; assay type: ADME, organism-based; set-up: dose 10 mg/kg, route oral; settings: in vivo; outline: as §4
[20] = target: T1, Transient receptor potential cation channel subfamily A member 1; assay: Antagonist activity at human TRPA1 expressed in CHO-TREX cells assessed as inhibition of allyl isothiocyanate-induced calcium flux incubated 10 mins prior to allyl isothiocyanate addition by FLIPR assay relative to control; assay type: cell-based; outline: as §1
[21] = target: T1, Transient receptor potential cation channel subfamily A member 1; assay: Antagonist activity at human TRPA1 expressed in CHO-TREX cells assessed as inhibition of dibenzo[b,f ][1,4]oxazepine-4-carboxamide-induced calcium flux incubated 10 mins prior to dibenzo[b,f ][1,4]oxazepine-4-carboxamide addition by FLIPR assay relative to control; assay type: cell-based; outline: as §1

- IC50 [1]: 7.41 µM
- inhibition [1]: 98%
SMILES: Cn1ncc2cc(-c3ccccc3C(F)(F)F)ccc21

- IC50 [1]: 0.142 µM
- inhibition [1]: 97%
SMILES: COCc1cc2[nH]ncc2cc1-c1ccccc1C(F)(F)F

- IC50 [1]: 0.103 µM
- inhibition [1]: 100%
SMILES: FC(F)c1cc2[nH]ncc2cc1-c1ccccc1C(F)(F)F

- IC50 [1]: 3.95 µM
- inhibition [1]: 68%
SMILES: Fc1ccccc1-c1ccc2[nH]ncc2c1

- IC50 [1]: 0.584 µM
- inhibition [1]: 96%
SMILES: CCc1ccccc1-c1ccc2[nH]ncc2c1

- IC50 [3]: 0.094 µM
- inhibition [4]: 100%
- clearance [5]: 13.6 mL/min/kg
- IC50 [6]: > 30 µM
- inhibition [7]: 0%
- IC50 [8]: 17.1 µM
- inhibition [8]: 71%
- Cmax [9]: 6.05 µM
- half-life [10]: 3.4 h
- IC50 [11]: 16.7 µM
- inhibition [11]: 70%
- IC50 [13]: 0.169 µM
- inhibition [14]: 98%
- bioavailability [15]: 63%
- Vd [17]: 1.65 L/kg
- AUC [18]: 26.2 µM·h
- Tmax [19]: 0.5 h
- IC50 [1]: 0.024 µM
- inhibition [1]: 98%
SMILES: FC(F)(F)c1ccccc1-c1cc2cn[nH]c2cc1Cl
- Ratio IC50 [2]: > 100
- Ratio IC50 [12]: > 100
- Ratio IC50 [16]: > 100

- IC50 [1]: 0.97 µM
- inhibition [1]: 97%
SMILES: CC(C)Oc1cc2[nH]ncc2cc1-c1ccccc1C(F)(F)F

- IC50 [1]: 0.05 µM
- inhibition [1]: 100%
SMILES: CCc1cc2[nH]ncc2cc1-c1ccccc1C(F)(F)F

- IC50 [1]: 1.23 µM
- inhibition [1]: 91%
SMILES: Clc1ccccc1-c1ccc2[nH]ncc2c1

- IC50 [1]: > 30 µM
SMILES: CNC(=O)c1cc2[nH]ncc2cc1-c1ccccc1C(F)(F)F

- IC50 [1]: 0.061 µM
- inhibition [1]: 99%
SMILES: FC(F)(F)c1ccccc1-c1cc2cn[nH]c2cc1C1CC1

- IC50 [1]: > 30 µM
SMILES: c1ccc(-c2ccc3[nH]ncc3c2)cc1

- IC50 [1]: 6.72 µM
- inhibition [1]: 98%
SMILES: Cc1cc(-c2ccccc2C(F)(F)F)cc2cn[nH]c12

- IC50 [1]: 0.048 µM
- inhibition [1]: 98%
SMILES: Fc1cc2[nH]ncc2cc1-c1ccccc1C(F)(F)F

- IC50 [3]: 0.252 µM
- inhibition [4]: 100%
- clearance [5]: 14.7 mL/min/kg
- IC50 [20]: 0.084 µM
- inhibition [20]: 97%
- IC50 [6]: > 30 µM
- inhibition [7]: 10%
- IC50 [8]: 9 µM
- inhibition [8]: 95%
- Cmax [9]: 4.77 µM
- half-life [10]: 3.5 h
- IC50 [11]: > 30 µM
- inhibition [11]: 34%
- IC50 [13]: 0.4 µM
- inhibition [14]: 98%
- bioavailability [15]: 37%
- Vd [17]: 2.06 L/kg
- IC50 [21]: 0.55 µM
- inhibition [21]: 100%
- AUC [18]: 15.7 µM·h
- Tmax [19]: 0.5 h
- IC50 [1]: 0.164 µM
- inhibition [1]: 98%
SMILES: FC(F)(F)c1ccccc1-c1ccc2[nH]ncc2c1
- Ratio IC50 [2]: > 100
- Ratio IC50 [12]: > 100
- Ratio IC50 [16]: > 100

- IC50 [1]: 0.296 µM
- inhibition [1]: 97%
SMILES: Fc1c(-c2ccccc2C(F)(F)F)ccc2[nH]ncc12
